Compound activity (PubChem BioAssay)
Compounds with a hit are over-represented: about 3.5% of the library has one in this group of screens.
MrgX1 antagonist = human MrgX1 receptor antagonism, primary screen; MRGX1-HEK293 calcium flux, Fluo-4, BAM8-22 antagonism; hits give low values; B-score at 10 µM; 310,000 tested, 1.3% active;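 active = calcium-response B-score plate-corrected more than 3 library SD below zero, starting fluorescence within 5 deviations, no agonist response on first addition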;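 note: peak minus trough fluorescence over baseline after final BAM8-22 challenge near maximal dose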
Target sequence (Q96LB2 whole entry, looked up): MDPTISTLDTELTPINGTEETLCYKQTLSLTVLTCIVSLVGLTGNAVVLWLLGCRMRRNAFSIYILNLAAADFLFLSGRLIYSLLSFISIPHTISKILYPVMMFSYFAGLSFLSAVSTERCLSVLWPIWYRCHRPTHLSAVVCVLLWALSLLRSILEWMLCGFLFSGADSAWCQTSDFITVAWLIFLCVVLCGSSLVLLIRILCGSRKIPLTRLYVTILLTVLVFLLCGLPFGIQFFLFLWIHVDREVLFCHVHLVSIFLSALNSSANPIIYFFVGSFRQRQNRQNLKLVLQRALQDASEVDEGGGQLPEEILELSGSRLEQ
MrgX1 agonist = human MrgX1 receptor agonism, primary screen; Q96LB2; MrgX1-HEK293 cells, Fluo-4 calcium fluorescence, agonist mode; hits give high values; B-score at 10 µM; 310,000 tested, 0.44% active; AID 588627;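 active = calcium response B-score plate-corrected fluorescence ratio at least 3 library SD, with starting fluorescence B-score inside 5 SD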
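Assay system: MrgX1-expressing HEK293 cells / Amount: fifteen thousand cells per well / Doses: test compound in the initial addition of three / Timing: cells plated overnight, dye loaded 0.5 h 37 °C, 0.5 h room temperature / Technique: kinetic calcium dye fluorescence, Fluo-4 NW / Control set: positive and negative controls per plate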
RGS4 block = inhibitors of human RGS4; P49798; HEK293 M3R/RGS4 inducible, Fluo-4 calcium flux; hits give high values; triggered by carbachol at its EC20; B-score at 10 µM; 310,000 tested, 0.45% active;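 active = B-score, a plate-corrected calcium signal, over three deviations above library mean, with baseline fluorescence within five deviations of library mean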;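 note: RGS4 expression induced by doxycycline in cells with stable M3 receptor; B-score is computed from the integrated fluorescence ratio over baseline after carbachol; higher B-score means a larger calcium signal and so more RGS4 inhibition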
Target sequence (P49798 whole entry, looked up): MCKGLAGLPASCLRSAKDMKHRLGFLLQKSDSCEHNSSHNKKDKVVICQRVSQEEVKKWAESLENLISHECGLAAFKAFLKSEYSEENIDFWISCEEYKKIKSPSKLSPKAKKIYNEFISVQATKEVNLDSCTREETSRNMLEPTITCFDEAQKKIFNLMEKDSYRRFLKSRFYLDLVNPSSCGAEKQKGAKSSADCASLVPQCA
RGS4 pot = potentiators or activators of RGS4; HEK293 M3R/inducible RGS4, carbachol calcium flux Fluo4; hits give low values; B-score at 10 µM; 310,000 tested, 0.92% active; AID 463111;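 active = B-score of the integrated calcium signal more than 4 SD below the library mean, with starting fluorescence not abnormally high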;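 note: negative B-score means reduced calcium response which marks RGS4 activation or potentiation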
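Test system: HEK293 cells with stable M3R and inducible RGS4; also added: carbachol at ECmax as muscarinic agonist stimulus; schedule: dye loading 30 min 37 °C, buffer rest 30 min RT; technique: kinetic calcium fluorescence imaging with Fluo4-AM dye, 2 µM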
MrgX1 allo act = human MrgX1 positive allosteric modulation, primary screen | B-score at 10 µM | Q96LB2 | MrgX1-HEK293, Fluo-4 calcium flux, FDSS; hits give high values | AID 588675 | 310,000 tested, 0.63% active;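 active = plate-corrected calcium response at least 3 library SD above typical, normal starting fluorescence, not activating the receptor alone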;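 note: compound read alongside a low EC10 to EC30 dose of BAM8-22 agonist; peak minus trough fluorescence over baseline measured at the second addition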
MrgX1 antag conf = human MrgX1 receptor antagonism, re-confirmation screen; shares compounds with MrgX1 antagonist; MrgX1-HEK293, BAM8-22 calcium flux, Fluo-4; hits give low values; remaining BAM8-22 calcium response % of control (hits give low values), % at 10 µM; 2,300 tested, 19% active; AID 602420;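 active = remaining agonist calcium response no higher than 100% minus 3 SD of agonist-only control wells, with starting fluorescence near control levels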;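 note: agonist BAM8-22 given at a near maximal EC90 to ECmax level; peak minus minimum fluorescence divided by baseline after agonist addition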
HEK293 Ca flux = MrgX1 antagonist counter-screen hit in parental HEK293 cells; shares compounds with MrgX1 antagonist; AID 624111; 4,000 tested, 2% active; fluorescence ratio F(max-min)/F0 at 10 µM; Fluo-4 calcium fluorescence, FDSS;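 active = duplicate-averaged calcium fluorescence ratio at least three times the standard deviation of buffer wells, a nonspecific response in parental cells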
HEK293 Ca counter = MrgX1 allosteric activator counter-screen hit in parental HEK293 cells. 4,000 tested, 0.4% active. fluorescence ratio F(max-min)/F0 at 10 µM. parental HEK293 calcium flux, Fluo-4 fluorescence ratio; hits give high values. shares compounds with MrgX1 antagonist;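 active = calcium fluorescence ratio, averaged over duplicates, at least 3 SD of the buffer-well ratio, meaning a nonspecific response in receptor-free cells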;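 note: untransfected parental HEK293 lacking MrgX1 used as counterscreen for MrgX1 allosteric activators; fluorescence change taken during the second addition on a kinetic imager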
HEK293 Ca cntr2 = activity in parental HEK293 cells lacking MrgX1 receptor | shares compounds with MrgX1 antagonist | Fluo-4 calcium fluorescence (FDSS); hits give high values | fluorescence ratio F(max-min)/F0 at 10 µM | 4,000 tested, 8.7% active | AID 624115;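 active = calcium fluorescence ratio at least three times the spread of buffer wells, meaning a non-specific response in parental cells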
Numbers without * were called inactive.

Results for O=C(c1cn(CC(=O)N2CCCCC2)c2ccccc12)C1CC1 ?
MrgX1 antagonist: -4.97*; MrgX1 agonist: inactive; RGS4 block: inactive; RGS4 pot: inactive; MrgX1 allo act: inactive; MrgX1 antag conf: inactive; HEK293 Ca flux: inactive; HEK293 Ca counter: inactive; HEK293 Ca cntr2: inactive

Results for COc1ccc(NS(=O)(=O)c2ccc(O)c(NC(=O)c3ccc(S(=O)(=O)N4CCCC4)cc3)c2)cc1 ?
MrgX1 antagonist: inactive; MrgX1 agonist: inactive; RGS4 block: inactive; RGS4 pot: inactive; MrgX1 allo act: inactive

What do the screens show for `CC(=O)Nc1ccc(-c2ccc(NC(C)=O)cc2)cc1`?
MrgX1 antagonist: inactive; MrgX1 agonist: inactive; RGS4 block: inactive; RGS4 pot: inactive; MrgX1 allo act: inactive

Results for CCOc1ccc(NS(=O)(=O)c2c(C)nc3sc(CC)nn3c2=O)cc1 ?
MrgX1 antagonist: inactive; MrgX1 agonist: inactive; MrgX1 allo act: inactive

Results for CC1(c2ccc(C#N)cc2)NC(=O)N(CC(=O)Nc2cc(S(=O)(=O)N3CCOCC3)ccc2Cl)C1=O (stereo not given) ?
MrgX1 antagonist: -7.33*; MrgX1 agonist: inactive; RGS4 block: inactive; RGS4 pot: inactive; MrgX1 allo act: inactive; MrgX1 antag conf: inactive; HEK293 Ca flux: inactive; HEK293 Ca counter: inactive; HEK293 Ca cntr2: inactive

How did O=C(c1nc2ccccc2s1)N1CCSCC1 do in these assays?
MrgX1 antagonist: -10*; MrgX1 agonist: inactive; RGS4 block: inactive; RGS4 pot: inactive; MrgX1 allo act: inactive; MrgX1 antag conf: inactive; HEK293 Ca flux: inactive; HEK293 Ca counter: inactive; HEK293 Ca cntr2: inactive

Results for COc1cc2ccccc2cc1C(=O)NCCCN1CCOCC1 ?
MrgX1 antagonist: inactive; MrgX1 agonist: inactive; RGS4 block: inactive; RGS4 pot: inactive; MrgX1 allo act: inactive

Results for CSCC[C@H](NC(=O)C1CCN(S(=O)(=O)c2ccccc2)CC1)C(=O)NC1CC1 ?
MrgX1 antagonist: inactive; MrgX1 agonist: inactive; RGS4 block: inactive; RGS4 pot: inactive; MrgX1 allo act: inactive

How did CSc1ccccc1NC(=O)CCn1c(=O)sc2ccccc21 do in these assays?
MrgX1 antagonist: -6.32*; MrgX1 agonist: inactive; RGS4 block: inactive; RGS4 pot: inactive; MrgX1 allo act: inactive; MrgX1 antag conf: inactive; HEK293 Ca flux: inactive; HEK293 Ca counter: inactive; HEK293 Ca cntr2: inactive

How did COc1ccc(-c2n[nH]c(C)c2-c2ccc(Cl)cc2)c(O)c1 do in these assays?
MrgX1 antagonist: inactive; MrgX1 agonist: inactive; RGS4 block: inactive; RGS4 pot: inactive; MrgX1 allo act: inactive

How did CCN(C(=O)COc1ncnc2scc(-c3ccc(F)cc3)c12)C1CCS(=O)(=O)C1 (stereo not given) do in these assays?
MrgX1 antagonist: inactive; MrgX1 agonist: inactive; RGS4 block: inactive; RGS4 pot: inactive; MrgX1 allo act: inactive

What do the screens show for `CCc1cccc(CC)c1-n1c(SCC(=O)N2CCc3ccccc3C2)nnc1-c1cccnc1`?
MrgX1 antagonist: -7.82*; MrgX1 agonist: inactive; RGS4 block: inactive; RGS4 pot: inactive; MrgX1 allo act: inactive; MrgX1 antag conf: inactive; HEK293 Ca flux: inactive; HEK293 Ca counter: inactive; HEK293 Ca cntr2: inactive

Results for CSCCC(C(=O)OCC(=O)c1ccc(C)c(C)c1)N1C(=O)c2cc(Cl)c(Cl)cc2C1=O (stereo not given) ?
MrgX1 antagonist: -5.16*; MrgX1 agonist: inactive; RGS4 block: inactive; RGS4 pot: inactive; MrgX1 allo act: inactive; MrgX1 antag conf: inactive; HEK293 Ca flux: inactive; HEK293 Ca counter: inactive; HEK293 Ca cntr2: inactive
